Apaf-1 act: activates human Apaf-1 apoptosome. 0.31% of 330,000 active. O14727. activity change, negative = activation, % at 20 µM. Apaf-1 apoptosome caspase-3 activation, DEVD-Rh110 fluorescence; hits give low values;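 active means activity change at or below -40% at 20 µM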
Target sequence (O14727 whole entry, looked up): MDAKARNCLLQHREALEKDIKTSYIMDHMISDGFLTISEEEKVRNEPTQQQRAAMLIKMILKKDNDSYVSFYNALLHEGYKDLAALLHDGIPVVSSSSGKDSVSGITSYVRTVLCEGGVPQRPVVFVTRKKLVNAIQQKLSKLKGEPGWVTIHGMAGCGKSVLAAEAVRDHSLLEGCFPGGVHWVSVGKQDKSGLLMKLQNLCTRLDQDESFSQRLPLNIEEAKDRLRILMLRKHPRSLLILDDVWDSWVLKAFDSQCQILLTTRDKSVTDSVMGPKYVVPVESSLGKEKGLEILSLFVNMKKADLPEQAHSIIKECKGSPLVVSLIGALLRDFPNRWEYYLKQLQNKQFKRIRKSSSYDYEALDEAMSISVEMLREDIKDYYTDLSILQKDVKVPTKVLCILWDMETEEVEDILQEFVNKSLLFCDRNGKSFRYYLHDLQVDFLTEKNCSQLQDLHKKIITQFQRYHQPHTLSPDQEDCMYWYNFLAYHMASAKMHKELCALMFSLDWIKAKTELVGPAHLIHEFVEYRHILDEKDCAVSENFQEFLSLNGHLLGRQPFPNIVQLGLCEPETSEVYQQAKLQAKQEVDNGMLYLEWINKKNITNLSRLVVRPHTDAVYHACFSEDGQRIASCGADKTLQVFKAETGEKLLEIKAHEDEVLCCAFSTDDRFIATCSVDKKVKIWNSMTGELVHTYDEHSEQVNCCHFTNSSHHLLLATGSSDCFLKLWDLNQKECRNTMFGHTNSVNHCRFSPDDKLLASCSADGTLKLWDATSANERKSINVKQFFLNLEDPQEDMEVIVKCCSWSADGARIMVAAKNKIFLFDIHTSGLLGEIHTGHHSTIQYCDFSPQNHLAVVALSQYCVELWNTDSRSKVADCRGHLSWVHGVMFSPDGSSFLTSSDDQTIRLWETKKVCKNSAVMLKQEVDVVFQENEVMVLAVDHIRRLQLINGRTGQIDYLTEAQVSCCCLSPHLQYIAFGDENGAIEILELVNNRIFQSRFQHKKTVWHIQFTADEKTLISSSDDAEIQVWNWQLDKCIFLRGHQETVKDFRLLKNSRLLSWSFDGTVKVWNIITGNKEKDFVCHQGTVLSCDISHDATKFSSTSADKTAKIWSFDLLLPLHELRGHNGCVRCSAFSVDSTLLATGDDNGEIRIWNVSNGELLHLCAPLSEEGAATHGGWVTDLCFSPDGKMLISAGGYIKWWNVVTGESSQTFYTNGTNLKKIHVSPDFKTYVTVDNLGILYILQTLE
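System: Reconstituted apoptosome of Apaf-1, cytochrome c, caspase-9, procaspase-3 | Reagent: dATP, cytochrome c, and (Z-DEVD)2-Rh110 caspase-3 substrate | Times: 30 min compound preincubation and 50 min reaction, both room temperature | Detection: Caspase-3-released Rh110 fluorescence, 540 nm emission, 480 nm excitation | Measure: Caspase-3 activity via Apaf-1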
Rh110 interf act: counter-screen for Apaf-1 activators: fluorescence interference | shares compounds with Apaf-1 act | Rh110 fluorescence interference, quenched caspase reaction, Ex480/Em540 | fluorescence interference (activity change), % at 20 µM, hits read low | 980 tested, under 10 active | AID 504616;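 active means mean activity change at or below -40% when tested at 20 µM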
Apaf-1 act conf2: Apaf-1 (human) activation, single-dose confirmed | shares compounds with Apaf-1 act | reconstituted apoptosome caspase-3 activity, DEVD-Rh110 fluorescence; hits give low values | activity change, negative = activation, % at 20 µM | 5% of 980 active | AID 504617;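 active means mean activity change at or below -40%, meaning activation of 40% or more, at 20 µM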
Fluor interf act: shows fluorescence interference in the Apaf-1 activator assay format. shares compounds with Apaf-1 act. fluorescence interference counterscreen. EC50, µM. 55 tested, under 10 active. AID 588592; call rule not given here
* = called active by the depositor; nt = no result given. The list is a sample of the results.

SMILES	Apaf-1 act	Rh110 interf act	Apaf-1 act conf2	others
CCOc1cc(CNc2ccc(N3CCCCC3)cc2)cc(Br)c1OCC(=O)NC(C)(C)C	44	nt	nt
CCOC(=O)c1ccc(N2CSC3=C(C#N)C(c4ccc(OC)cc4OC)CC(=O)N3C2)cc1 (configuration not stated)	50	nt	nt
CCN(Cc1ccccc1)C(=O)C1CCC(CNc2c(N3CCOCC3)c(=O)c2=O)CC1 (configuration not stated)	-410*	10	1
Cc1ccc(NC2=C(N3CCCCC3)C(=O)c3ccccc3C2=O)cc1	81	nt	nt
CCCCCCCCCCOC(=O)Cn1c(COc2cccc(C)c2)[n+](C)c2ccccc21	79	nt	nt
CC(=O)[C@H]1CC[C@H]2[C@@H]3CCC4=CC(=O)CC[C@]4(C)[C@H]3CC[C@]12C	19	nt	nt
COCCCC/C(=N\OCCN)c1ccc(C(F)(F)F)cc1	44	nt	nt
CN1CCN(c2ccccc2NC(=O)c2ccc(-c3ccc(Cl)c(Cl)c3)o2)CC1	46	nt	nt
COc1ccc2c(c1)c(/C=N/Nc1nc3ccccc3[nH]1)c(C)n2C	43	nt	nt
N#Cc1ccc(C23CC4(C2)[C@H](CN(CC2CCCCC2)[C@@H]4c2ccccc2)C3c2ccc(C(F)(F)F)cc2)cc1 (some centres not stated)	42	nt	nt
Cc1cc(N)c2cc(NC(=O)/C=C/c3ccccc3Cl)ccc2n1	64	nt	nt
CC(Cc1c[nH]c2ccccc12)C(=O)O (configuration not stated)	-351*	8	-120*	Fluor interf act=>100
Cc1cc(Nc2cccc(Cl)c2)nc(NCc2ccccc2)n1	43	nt	nt
CCN1/C(=C/C=C/c2sc3ccccc3[n+]2CC)Sc2ccccc21	90	nt	nt
Cc1[nH]n(-c2ccccc2)c(=O)c1/C=N/NC(=O)c1cccc(F)c1	62	nt	nt
O=C(N/N=C/c1cn(-c2ccccc2)nc1-c1cccnc1)c1ccccc1	-52*	0	16
CC(=O)c1ccc(-n2ccc(=O)cc2)cc1	-494*	11	11
O=C(/C=C/c1ccoc1)c1ccccc1O	-134*	-1	9
Cc1ccc2c(CN3CCCCC3C)cc(=O)oc2c1C (configuration not stated)	-50*	4	9
COc1ccc(C2/C(=C(/O)c3ccc4c(c3)CC(C)O4)C(=O)C(=O)N2CCCn2ccnc2)cc1 (configuration not stated)	42	nt	nt
COc1cc(NCCCCCCCN)c2ncccc2c1	95	nt	nt
FC(F)(F)C1=Nc2cccc3cccc(c23)N1	66	nt	nt
OCCC1CN(Cc2ccc3ncccc3c2)CCN1Cc1ccccc1 (configuration not stated)	-247*	-1	8
COCCCNC(=O)c1c(N)n(-c2cccc(S(N)(=O)=O)c2)c2nc3ccccc3nc12	43	nt	nt
CC(C)[C@H](CN1CCC[C@H]1CN1C(N)=NC[C@H]1C(C)C)N1C[C@@H](Cc2ccccc2)N(CCCC2CCCC2)C1=N	63	nt	nt
SMILES	Apaf-1 act	Rh110 interf act	Apaf-1 act conf2	others
Nc1cc(S(=O)(=O)O)cc([N+](=O)[O-])c1O	-110*	-5	4
CCCCCCCCCCn1c2c(c(=N)c3c1CCC3)CCC2	74	nt	nt
O=C(NC1(O)C(=O)c2ccccc2C1=O)c1ccccc1	94	nt	nt
CN(CCC#N)C(=O)COC(=O)c1cc(Cl)cc(Cl)c1N	-63*	11	17
CC(C)c1ccc(NC(=S)Nc2cccc3ccccc23)cc1	84	nt	nt
Cn1c(=O)oc2cc(S(=O)(=O)Nc3ccccc3O)ccc21	-46*	10	14
COc1cccc(-c2nnc(SC(C(=O)c3c[nH]c4ccccc34)c3ccccc3)n2C)c1 (configuration not stated)	43	nt	nt
COc1ccc(N2C(=O)CC(N(CCc3ccc(OC)c(OC)c3)C(=S)Nc3ccccc3)C2=O)cc1 (configuration not stated)	-41*	-4	16
COCCn1c(SCC(=O)NNC(=O)c2cc(Cl)ccc2OC)nnc1-c1ccncc1	49	nt	nt
CCN(CC)CC(=O)Nc1c(C)cccc1C	-5	nt	nt
C=CCN1C=C2C(=O)C(C)(OC(=O)CCC(=O)OC)C(=O)C(Br)=C2C=C1c1ccc(OC)cc1 (configuration not stated)	67	nt	nt
CC1=NN(c2ccc(C)c(C)c2)C(=O)C1C(c1cccc(O)c1)C1C(=O)N(c2ccc(C)c(C)c2)N=C1C (configuration not stated)	87	nt	nt
Cc1ccc(NC(=S)Nc2cccc3cnccc23)cc1	96	nt	nt
O=C1C(=O)N(CCN2CCOCC2)C(c2ccc([N+](=O)[O-])cc2)/C1=C(/O)c1ccc2c(c1)OCO2 (configuration not stated)	-319*	-7	12
COc1ccccc1N(/N=C1\Sc2ccccc2C1=O)C(C)=O	83	nt	nt
CN(C)CCOc1ccc(-c2c(-c3ccccc3)sc3ccccc23)cc1	77	nt	nt
CCCC(=O)OC1CC(C)N(C(=O)c2ccccc2)c2ccc(C)cc21 (configuration not stated)	-67*	7	17
CCCCCCSc1cc(-c2nc3cnccn3c2NCCCC)ccc1OC	46	nt	nt
Nc1c(O)cccc1C(=O)O	53	nt	nt
CC(N=Cc1cccc(O)c1O)c1ccccc1 (configuration not stated)	71	nt	nt
C[C@@H]1CN([C@H](C)CO)C(=O)Cc2cc(NS(=O)(=O)c3ccc(Cl)cc3)ccc2O[C@H]1CN(C)Cc1ccc(C(F)(F)F)cc1	41	nt	nt
C#CCOCCOCCOCCNc1nc(N2CCN(C(=O)CCCCCCCCCCNC(=O)[C@H]([C@@H](C)CC)n3cc(CCCCCN)nn3)CC2)nc(N2CCN(C(=O)CCCCCCCCCCNC(=O)[C@H](CO)n3cc(CCCCCN)nn3)CC2)n1	71	nt	nt
CCOc1ccc(S(=O)(=O)N2CCc3ccccc3C2)cc1	-120*	-5	12
C=CCN(CC=C)C(=S)Nc1ccc2nsnc2c1	96	nt	nt
CN(C)Cc1cc(O)c(CN(C)C)cc1O	65	nt	nt
CC(C)NS(=O)(=O)c1ccc(OCC(=O)N(C)Cc2ccccc2)cc1	-555*	8	17
COc1ccc(C(=O)N(CCc2ccccc2)Cc2ccccc2)cc1S(=O)(=O)N1CCOCC1	45	nt	nt
C#CCOCCOCCOCCNc1nc(N2CCN(C(=O)CCCCCCCCCCNC(=O)Cn3cc(CCCCCN)nn3)CC2)nc(N2CCN(C(=O)CCCCCCCCCCNC(=O)[C@H](CO)n3cc(CCCCCN)nn3)CC2)n1	63	nt	nt
COC(=O)C1=C(C)N(Cc2ccccc2)C(=NCc2ccccc2)N[C@H]1c1ccccc1	47	nt	nt
CCCCCCCCCCOC(=O)Cn1c(COc2ccccc2OC)[n+](C)c2ccccc21	71	nt	nt

Assay outcomes from PubChem.
